# Results from ChEMBL document CHEMBL1127739, “Newly discovered stereochemical requirements in the side-chain conformation of delta opioid agonists for recognizing opioid delta receptors” (J Med Chem, 1994).
# Experiments:
# Mu-type opioid receptor = Mu-type opioid receptor (Cavia porcellus, UniProt P97266); assay: Effective concentration was measured towards mu opioid receptor using guinea pig ileum (GPI, mu) bioassay in vitro; format: tissue-based
# Method in brief: (§1)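 Electrically stimulated MVD (male ICR mice, 25–30 g) and GPI longitudinal muscle-myenteric plexus (male Hartley guinea pigs, 150–400 g) in 37 °C oxygenated Krebs, magnesium-free for MVD. Tension 1 g (MVD 0.5 g); stimulation 0.1 Hz, 0.4-ms pulses (MVD 2.0 ms), supramaximal voltage.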
# [1] = Selectivity is the ratio between IC50 values of [3H]CTOP and [3H][p-Cl-phe4]-DPDPE
# Method in brief: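 Brain membranes were homogenised in 50 mM Tris-HCl pH 7.4, pelleted at 48000g, and preincubated at 25 °C for 30 min to strip endogenous peptides. Buffer contained BSA, bestatin, bacitracin, captopril and toluenesulfonyl fluoride. δ radioligand was [3H][D-Pen2,p-Cl-Phe4,D-Pen5]enkephalin 0.75 nM; μ was [3H]CTOP 0.5 nM. Ten concentrations over 800-fold, in duplicate. Nonspecific binding used 10 μM naltrexone. Incubated 25 °C for 3 h, then filtered and counted.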
# [2] = target: Delta-type opioid receptor (Mus musculus, UniProt P32300); assay: Effective concentration was measured towards delta opioid receptor using mouse vas deferens(MVD, delta) bioassay in vitro; method in brief: as §1
# [3] = target: Opioid receptors; mu & delta (Homo sapiens) (UniProt P41143+P35372); assay: Selectivity is the ratio between EC50 values GPI(mu) and MVD(delta); format: protein assay
# Method in brief: as §1, with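 “voltage. Agonist applied 3 min; percent inhibition of contraction height.” for “voltage.”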
# Sequence of Opioid receptors; mu & delta (Homo sapiens) (P35372 whole entry, looked up): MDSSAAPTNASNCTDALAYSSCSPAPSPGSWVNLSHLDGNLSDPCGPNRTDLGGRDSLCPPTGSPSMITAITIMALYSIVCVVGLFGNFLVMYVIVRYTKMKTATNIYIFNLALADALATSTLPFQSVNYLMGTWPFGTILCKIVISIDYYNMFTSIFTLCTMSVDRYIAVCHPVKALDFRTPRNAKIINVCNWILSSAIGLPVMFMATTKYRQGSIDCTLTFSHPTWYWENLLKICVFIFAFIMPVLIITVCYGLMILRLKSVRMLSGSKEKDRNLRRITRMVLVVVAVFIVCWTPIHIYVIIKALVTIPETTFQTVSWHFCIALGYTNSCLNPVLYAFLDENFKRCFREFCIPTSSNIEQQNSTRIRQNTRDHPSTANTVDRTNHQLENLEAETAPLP
# Sequence of Opioid receptors; mu & delta (Homo sapiens) (P41143 whole entry, looked up): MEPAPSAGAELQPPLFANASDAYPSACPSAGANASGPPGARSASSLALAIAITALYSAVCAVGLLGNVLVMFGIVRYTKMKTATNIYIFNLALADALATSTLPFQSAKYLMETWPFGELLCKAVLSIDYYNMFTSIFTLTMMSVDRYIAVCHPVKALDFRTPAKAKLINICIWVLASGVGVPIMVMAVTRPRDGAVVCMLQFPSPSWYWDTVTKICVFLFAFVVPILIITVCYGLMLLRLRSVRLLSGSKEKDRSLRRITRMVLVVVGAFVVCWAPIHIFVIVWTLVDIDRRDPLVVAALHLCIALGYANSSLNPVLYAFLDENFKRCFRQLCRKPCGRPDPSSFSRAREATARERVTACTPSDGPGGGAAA
# Sequence of Delta-type opioid receptor (P32300 whole entry): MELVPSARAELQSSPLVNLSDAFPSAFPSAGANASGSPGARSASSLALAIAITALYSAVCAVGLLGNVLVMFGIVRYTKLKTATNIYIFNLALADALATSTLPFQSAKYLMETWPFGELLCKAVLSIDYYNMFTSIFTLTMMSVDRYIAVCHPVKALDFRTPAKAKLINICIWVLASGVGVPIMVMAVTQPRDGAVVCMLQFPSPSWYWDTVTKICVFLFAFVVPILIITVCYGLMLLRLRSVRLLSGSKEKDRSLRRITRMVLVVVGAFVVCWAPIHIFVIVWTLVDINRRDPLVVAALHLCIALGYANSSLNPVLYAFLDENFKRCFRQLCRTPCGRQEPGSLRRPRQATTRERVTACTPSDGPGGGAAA
# Sequence of Mu-type opioid receptor (P97266 whole entry): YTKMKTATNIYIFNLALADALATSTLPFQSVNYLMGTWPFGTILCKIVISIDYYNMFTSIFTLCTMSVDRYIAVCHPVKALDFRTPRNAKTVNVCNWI
compound,measurement,setting,value
Cc1cc(O)cc(C)c1[C@H](C)[C@H](N)C(=O)N[C@H](C)C(=O)N[C@@H](Cc1ccccc1)C(=O)N[C@@H](CC(=O)O)C(=O)N[C@H](C(=O)N[C@H](C(=O)NCC(N)=O)C(C)C)C(C)C,EC50,Mu-type opioid receptor,3840 nM
same,Selectivity,[1],5740
same,EC50,[2],0.66 nM
same,Selectivity,[3],5820
Cc1cc(O)cc(C)c1[C@H](C)[C@H](N)C(=O)N[C@H]1C(=O)NCC(=O)N[C@@H](Cc2ccccc2)C(=O)N[C@@H](C(=O)O)C(C)(C)SSC1(C)C,EC50,Mu-type opioid receptor,293 nM
same,Selectivity,[1],3.4
same,EC50,[2],168 nM
same,Selectivity,[3],1.74
